In ChEMBL document CHEMBL3351905, “Cyclic Penta- and Hexaleucine Peptides without N-Methylation Are Orally Absorbed” (ACS Med Chem Lett, 2014):
Peptide text beside a SMILES is read from it.

What was measured:
[1] = Permeability in human Caco2 cells at 10 uM by LC-MS method; type: ADME, cell-based; details: caco-2, 10 µM
Method in brief: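 Caco-2 monolayers; compound at 10 μM, cyclosporin A comparator at 30 μM; medium 0.05% DMSO in HEPES buffer, pH 7.4, 37 °C; apparent permeability in cm·s–1.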

[2] = Oral bioavailability in Wistar rat at 10 mg/kg measured over 8 hrs by LC-MS method; type: ADME, organism-based; details: in vivo
[3] = Apparent permeability in RRCK cells at 8 uM at pH 7.4 incubated for 2 hrs by LC-MS/MS method; type: ADME, cell-based, Canis lupus familiaris, MDCKII-LE; details: dog, MDCK
[4] = Apparent permeability in RRCK cells at 8 uM at pH 7.4 incubated for 2 hrs by LC-MS/MS method relative to CSA; type: ADME, cell-based, Canis lupus familiaris; details: dog, mdckii-le, pH 7.4, 2 h
Method in brief: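 RRCK monolayers (no active transporters); compound at 8 μM alongside cyclosporin A at 8 μM; medium 0.05% DMSO in HEPES buffer, pH 7.4, 37 °C; apparent permeability expressed in cm·s–1.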

[5] = Clearance in Wistar rat at 1 mg/kg, iv by LC-MS method; type: ADME, organism-based; parameters: dose 1 mg/kg, route intravenous; details: in vivo

Row | permeability [1] | bioavailability [2] [%] | Papp at 2 h, 8 µM [3] [×10⁻⁶ cm/s] | fold change (FC) [4] | clearance [5] [mL/min/kg] | SMILES
1 | permeable | 9 | > 1 | 2 | 24.1 | CC(C)C[C@@H]1NC(=O)[C@H](CC(C)C)NC(=O)[C@H](CC(C)C)NC(=O)[C@@H](CC(C)C)NC(=O)[C@H](CC(C)C)NC(=O)[C@H](CC(C)C)NC1=O
2 | permeable | 17 | > 1 | 2 | 4.7 | CC(C)C[C@@H]1NC(=O)[C@H](CC(C)C)NC(=O)[C@H](CC(C)C)NC(=O)[C@H](CC(C)C)NC(=O)[C@H](CC(C)C)NC(=O)[C@H](CC(C)C)NC1=O
3 | permeable | 4 | 1.7 |  |  | CC(C)C[C@@H]1NC(=O)[C@H](CC(C)C)NC(=O)[C@H](CC(C)C)NC(=O)[C@H](CC(C)C)NC(=O)[C@H](CC(C)C)NC1=O (cyclo(LLLLL))
